Data published in ChEMBL document CHEMBL1151959, “Identification and biological evaluation of a series of 1H-benzo[de]isoquinoline-1,3(2H)-diones as hepatitis C virus NS5B polymerase inhibitors” (J Med Chem, 2009).
Values after ≈ are worked out from the molar mass of the structure shown. Active and inactive are the calls of the source. The rule behind the calls is not given here.

What was measured:
[1] = Inhibition of HCV2b.2 NS5B Cdelta21 RNA dependent RNA polymerase; design: species or system Hepacivirus hominis, 2b.2
Outline: (§1)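 Truncated ΔC21 NS5B RdRp from the HCV genotype 1b BK strain or the genotype 2b 2b.2 strain. Values are the mean of two or more experiments, with SD within 30% of the mean.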

[2] = Inhibition of HCV1b BK NS5B Cdelta21 RNA dependent RNA polymerase; design: species or system Hepatitis C virus (isolate BK); outline: as §1
[3] = Cytotoxicity against human HuH7 cells by MTT assay; format: cell-based; conditions: Huh-7 cells
[4] = system: Hepatitis C virus; assay: Antiviral activity against HCV1b Con1 infected in human Huh7 clone HBI10A cells expressing HEPREP 1b replicon by cell-ELISA assay; format: functional, organism-based, Hepacivirus hominis; conditions: isolate Con1, Huh-7
[5] = Inhibition of HIV reverse transcriptase; design: species or system Human immunodeficiency virus
[6] = AUC in rat at 3 mg/kg, po; format: ADME, organism-based; design: dose 3 mg/kg, route oral; conditions: plasma
Outline: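 Single oral dose of 3 mg/kg given to rats. Compound concentrations were measured in plasma, and AUC was taken from the plasma exposure after oral dosing. The same rat study also included an iv administration arm.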

[7] = system: Hepatitis C virus; assay: Antiviral activity against HCV1b BK infected in human H2B2 cells expressing HEPREP 2b replicon by cell-ELISA assay
[8] = Inhibition of HCV2a.4 NS5B Cdelta21 RNA dependent RNA polymerase; design: species or system Hepacivirus hominis, 2a.4
[9] = Inhibition of HCV1a RB5 NS5B Cdelta21 RNA dependent RNA polymerase; design: species or system Hepatitis C virus subtype 1a
[10] = system: Hepatitis C virus; assay: Antiviral activity against HCV 2b.2 infected in human Huh7 cells by replicon cell-ELISA assay; conditions: 2b.2, Huh-7
[11] = Lipophilicity, log D of the compound; format: physicochemical; conditions: octanol/water
[12] = system: Hepatitis C virus; assay: Antiviral activity against HCV1b Con1 infected in human Huh7 cells by replicon cell-ELISA assay; conditions: isolate Con1, Huh-7
[13] = system: Hepatitis C virus; assay: Antiviral activity against HCV H77-1a infected in human Huh7 cells by replicon cell-ELISA assay; conditions: genotype 1a H77, Huh-7
[14] = system: Hepatitis C virus (isolate BK); assay: Inhibition of HCV1b BK NS5B Cdelta21 RNA dependent RNA polymerase in pre-elongation phase assessed as residual enzyme activity at 6.4 uM to 3 nM preincubated for 15 mins with polyA oligoU18 RNA in room temperature
Outline: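 ΔC21-1b polymerase (20 nM) with polyA/oligoU18 RNA, preincubated 15 min at room temperature before compound addition or not preincubated. Compound titrated 3 nM to 6.4 μM. Residual activity measured.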

[15] = Inhibition of Bovine viral diarrhea virus 1 RNA-dependent RNA polymerase
[16] = Oral bioavailability in rat at 3 mg/kg; format: ADME, organism-based; conditions: in vivo
[17] = Cmax in rat at 3 mg/kg, po after 0.7 hrs; format: ADME, organism-based; design: dose 3 mg/kg, route oral; conditions: in vivo
[18] = biological target: Genome polyprotein (GB virus-B, UniProt Q69422); assay: Inhibition of Hepatitis GB virus B NS5B RNA dependent RNA polymerase
[19] = Solubility of the compound; format: physicochemical
[20] = Inhibition of DNA polymerase 1 Klenow fragment
[21] = Elimination half life in rat at 3 mg/kg, iv; format: ADME, organism-based; design: dose 3 mg/kg, route intravenous; conditions: in vivo
[22] = Volume of distribution at steady state in rat at 3 mg/kg, iv; format: ADME, organism-based; design: dose 3 mg/kg, route intravenous; conditions: in vivo, read-out: Vdss
[23] = system: Hepatitis C virus; assay: Antiviral activity against HCV1b BK infected in human Huh7 cells by replicon cell-ELISA assay; conditions: Huh-7
[24] = system: Hepatitis C virus (isolate BK); assay: Inhibition of HCV1b BK NS5B Cdelta21 RNA dependent RNA polymerase in pre-elongation phase assessed as residual enzyme activity at 1 uM preincubated for 120 mins with polyA oligoU18 RNA in room temperature
Outline: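 Preincubation time course: ΔC21-1b enzyme and polyA/oligoU18 RNA preincubated 0 to 120 min before adding compound at 1 μM. Residual polymerase activity measured.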

[25] = Clearance in rat at 3 mg/kg, iv; format: ADME, organism-based; design: dose 3 mg/kg, route intravenous; conditions: in vivo
[26] = Inhibition of HCV3a.7 NS5B Cdelta21 RNA dependent RNA polymerase; design: species or system Hepacivirus hominis, 3a.7
[27] = Inhibition of HCV4a NS5B Cdelta21 RNA dependent RNA polymerase; design: species or system Hepatitis C virus subtype 4a
[28] = Inhibition of HCV6a NS5B Cdelta21 RNA dependent RNA polymerase; design: species or system Hepatitis C virus subtype 6a
Outline: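 Purified ΔC21-truncated NS5B RNA-dependent RNA polymerase from HCV genotype 6a, run alongside enzymes from the other major genotypes. Each value is the mean of two or more separate experiments, with SD within ±30% of the mean.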

[29] = system: Hepatitis C virus (isolate BK); assay: Inhibition of HCV1b BK NS5B Cdelta21 RNA dependent RNA polymerase in pre-elongation phase assessed as residual activity at 1 uM to 0.1 nM preincubated for 5 mins with polyA oligoU18 RNA in room temperature in presence of heparin
Outline: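 Single-cycle conditions: ΔC21-1b enzyme and polyA/oligoU18 RNA preincubated 5 min, then compound added from 0.1 nM to 1 μM. Elongation started with 3H-UTP plus heparin (50 ng/μL) to trap free enzyme. Residual polymerase activity measured.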

[30] = Inhibition of HCV1b BK NS5B Cdelta21 RNA dependent RNA polymerase Thumb site 2 R501E mutant; design: species or system Hepatitis C virus (isolate BK)
[31] = biological target: RNA-directed RNA polymerase (Hepacivirus hominis, UniProt O39930, M423K); assay: Inhibition of HCV1b BK NS5B Cdelta21 RNA dependent RNA polymerase Thumb site 2 M423K mutant; design: species or system Hepatitis C virus (isolate BK)
[32] = biological target: RNA-directed RNA polymerase (Hepacivirus hominis, UniProt O39930, M414T); assay: Inhibition of HCV1b BK NS5B Cdelta21 RNA dependent RNA polymerase Palm site 1 and 2 M414T mutant; design: species or system Hepatitis C virus (isolate BK)
[33] = biological target: RNA-directed RNA polymerase (Hepacivirus hominis, UniProt O39930, P495A); assay: Inhibition of HCV1b BK NS5B Cdelta21 RNA dependent RNA polymerase Thumb site 1 P495A mutant; design: species or system Hepatitis C virus (isolate BK)

Q: Which results are given for CNCCNc1ccc2c3c(cccc13)C(=O)N(c1cccc(Br)c1)C2=O?
A: IC50 [1]: 400 nM; IC50 [2]: 130 nM; CC50 [3]: 1500 nM; EC50 [4]: 2000 nM

Q: Which results are given for O=C1c2cccc3c(NC4CCCCC4)ccc(c23)C(=O)N1c1cccc(Br)c1?
A: IC50 [1]: 120 nM; IC50 [2]: 66 nM; CC50 [3]: > 50000 nM; EC50 [4]: > 50000 nM

Q: Which IC50 [1] does the source give for CCNc1ccc2c3c(cccc13)C(=O)N(c1cccc(Br)c1)C2=O here?
A: 185 nM

Q: What about the IC50 [2] of the same compound?
A: 29 nM

Q: Which IC50 [5] does the source give for O=C1c2cccc3c(NCCO)ccc(c23)C(=O)N1c1cccc(Br)c1 here?
A: > 50000 nM

Q: What about the AUC [6] of the same compound?
A: 9.7 µM·h

Q: And the EC50 [7]?
A: 11000 nM

Q: And the IC50 [1]?
A: 180 nM

Q: What about the IC50 [8] of the same compound?
A: 770 nM

Q: What about the IC50 [9] of the same compound?
A: 64 nM

Q: What about the EC50 [10] of the same compound?
A: 11100 nM

Q: And the logD [11]?
A: 3.45

Q: What about the EC50 [12] of the same compound?
A: 6400 nM

Q: And the EC50 [13]?
A: 4700 nM

Q: And the Activity [14]?
A: inactive

Q: And the IC50 [15]?
A: > 50000 nM

Q: And the bioavailability [16]?
A: 83%

Q: What about the Cmax [17] of the same compound?
A: 4 µM

Q: What about the IC50 [18] of the same compound?
A: > 50000 nM

Q: What about the solubility [19] of the same compound?
A: 0.44 µg/mL (≈ 1.07 µM)

Q: And the IC50 [20]?
A: > 50000 nM

Q: What about the half-life [21] of the same compound?
A: 42 min

Q: And the Vd [22]?
A: 1.1 L/kg

Q: What about the EC50 [23] of the same compound?
A: 4600 nM

Q: What about the Activity [24] of the same compound?
A: inactive

Q: And the CC50 [3]?
A: 76000 nM

Q: What about the clearance [25] of the same compound?
A: 12 mL/min/kg

Q: What about the IC50 [26] of the same compound?
A: 760 nM

Q: What about the IC50 [27] of the same compound?
A: 540 nM

Q: What about the IC50 [28] of the same compound?
A: 490 nM

Q: What about the Activity [29] of the same compound?
A: Active

Q: Which IC50 [1] does the source give for OCCNc1ccc2c3c(cccc13)CN(c1cccc(Br)c1)C2 here?
A: > 50000 nM

Q: What about the IC50 [2] of the same compound?
A: > 50000 nM

Q: With COCCNc1ccc2c3c(cccc13)C(=O)N(c1cccc(Br)c1)C2=O as the compound, how does the IC50 [1] read?
A: 124 nM

Q: And the IC50 [2]?
A: 24 nM

Q: With O=C1c2cccc3c(NC4CCN(Cc5ccccc5)CC4)ccc(c23)C(=O)N1c1cccc(Br)c1 as the compound, how does the IC50 [1] read?
A: 43 nM

Q: And the IC50 [2]?
A: < 14 nM

Q: What about the CC50 [3] of the same compound?
A: 5200 nM

Q: What about the EC50 [4] of the same compound?
A: 2200 nM

Q: What does the source list for CN(CCO)c1ccc2c3c(cccc13)C(=O)N(c1cccc(Br)c1)C2=O?
A: IC50 [1]: 1800 nM; IC50 [2]: 500 nM

Q: Which results are given for O=C1c2cccc3c(NCCO)ccc(c23)C(=O)N1c1ccccc1?
A: IC50 [1]: > 50000 nM; IC50 [2]: 1700 nM

Q: For O=C1c2cccc3c(NC4CCNCC4)ccc(c23)C(=O)N1c1cccc(Br)c1, which IC50 [1] is on record?
A: 120 nM

Q: And the IC50 [2]?
A: 30 nM

Q: And the CC50 [3]?
A: 3500 nM

Q: And the EC50 [4]?
A: 1900 nM

Q: Which IC50 [1] does the source give for NS(=O)(=O)c1cccc(N2C(=O)c3cccc4c(NCCO)ccc(c34)C2=O)c1 here?
A: > 50000 nM

Q: What about the IC50 [2] of the same compound?
A: 1600 nM

Q: What about the CC50 [3] of the same compound?
A: > 50000 nM

Q: What about the EC50 [4] of the same compound?
A: > 50000 nM

Q: Which IC50 [1] does the source give for O=C1c2cccc3cccc(c23)C(=O)N1c1cccc(Br)c1 here?
A: > 50000 nM

Q: What about the IC50 [2] of the same compound?
A: > 50000 nM

Q: Which IC50 [1] does the source give for O=C1c2cccc3c(N[C@H]4CC[C@@H](C(=O)O)CC4)ccc(c23)C(=O)N1c1cccc(Br)c1 here?
A: 110 nM

Q: And the IC50 [2]?
A: 42 nM

Q: What about the CC50 [3] of the same compound?
A: > 50000 nM

Q: What about the EC50 [4] of the same compound?
A: 3800 nM

Q: Which results are given for CC(C)N(c1cc(-c2ccccc2)sc1C(=O)O)C(=O)[C@H]1CC[C@H](C)CC1?
A: IC50 [1]: > 10000 nM; IC50 [30]: 100 nM; IC50 [2]: 9 nM; IC50 [31]: > 500 nM; IC50 [32]: 16 nM; CC50 [3]: > 50000 nM; EC50 [4]: 1400 nM; IC50 [33]: 40 nM

Q: Which IC50 [1] does the source give for O=C1c2ccc(NCCO)c3cccc(c23)CN1c1cccc(Br)c1 here?
A: 3500 nM

Q: And the IC50 [2]?
A: 850 nM

Q: Which results are given for Nc1ccc2c3c(cccc13)C(=O)N(c1cccc(Br)c1)C2=O?
A: IC50 [1]: 300 nM; IC50 [2]: 190 nM

Q: What does the source list for CC(C)CNc1ccc2c3c(cccc13)C(=O)N(c1cccc(Br)c1)C2=O?
A: IC50 [1]: 90 nM; IC50 [2]: 130 nM; CC50 [3]: > 50000 nM; EC50 [4]: 11000 nM
